Data reported in ChEMBL document CHEMBL4406804, “Discovery of a Potent Steroidal Glucocorticoid Receptor Antagonist with Enhanced Selectivity against the Progesterone and Androgen Receptors (OP-3633)” (J Med Chem, 2019).
In brackets after ≈: the same amount, converted by molar mass. Activity calls are given as the source filed them. The calls are words filed in the database; no cut-off is given here.

Legend:
[1] = target: T1, Progesterone receptor (Homo sapiens) (UniProt P06401); test: Agonist activity at human progesterone receptor expressed in CHO-K1 cells harboring firefly luciferase gene after 20 hrs by One-Glo luciferase reporter gene assay; type: cell-based
T1 sequence (whole entry): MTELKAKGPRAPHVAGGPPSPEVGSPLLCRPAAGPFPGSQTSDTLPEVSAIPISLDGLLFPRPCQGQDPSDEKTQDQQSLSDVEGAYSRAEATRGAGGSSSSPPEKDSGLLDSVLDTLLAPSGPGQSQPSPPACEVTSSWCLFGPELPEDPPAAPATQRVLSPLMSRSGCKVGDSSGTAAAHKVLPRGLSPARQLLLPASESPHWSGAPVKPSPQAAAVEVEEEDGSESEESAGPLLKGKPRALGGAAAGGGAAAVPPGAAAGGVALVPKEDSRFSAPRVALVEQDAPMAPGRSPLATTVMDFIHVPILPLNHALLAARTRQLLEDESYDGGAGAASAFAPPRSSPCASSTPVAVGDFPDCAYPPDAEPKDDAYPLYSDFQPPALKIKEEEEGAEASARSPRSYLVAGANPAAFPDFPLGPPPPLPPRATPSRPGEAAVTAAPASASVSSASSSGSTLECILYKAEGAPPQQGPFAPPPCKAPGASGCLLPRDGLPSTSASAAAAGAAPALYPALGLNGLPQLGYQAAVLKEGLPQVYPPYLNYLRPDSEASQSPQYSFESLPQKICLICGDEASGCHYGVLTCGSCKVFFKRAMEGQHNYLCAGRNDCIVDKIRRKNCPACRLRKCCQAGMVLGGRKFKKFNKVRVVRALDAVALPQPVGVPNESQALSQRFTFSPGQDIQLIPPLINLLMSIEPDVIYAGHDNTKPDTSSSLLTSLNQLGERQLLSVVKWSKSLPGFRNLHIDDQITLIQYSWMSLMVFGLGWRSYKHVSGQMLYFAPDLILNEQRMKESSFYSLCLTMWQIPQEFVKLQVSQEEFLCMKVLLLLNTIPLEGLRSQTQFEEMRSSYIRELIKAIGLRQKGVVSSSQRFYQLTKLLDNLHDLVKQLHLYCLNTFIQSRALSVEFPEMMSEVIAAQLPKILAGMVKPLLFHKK
Method in brief: (§1)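 Cell-based luciferase reporter assays for GR, AR and PR, run in agonist and antagonist modes. Potency and Emax are averages of at least two determinations, reported with SD.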

Homo sapiens = species: Homo sapiens; test: Selectivity ratio, ratio of IC50 for human androgen receptor in human LNCAP cells to IC50 for human glucocorticoid receptor expressed in CHO-K1 cells harboring firefly luciferase gene; type: cell-based
Glucocorticoid receptor [2] = target: T2, Glucocorticoid receptor (Homo sapiens, UniProt P04150); test: Displacement of fluormone tracer from full length human recombinant glucocorticoid receptor expressed in baculovirus expression system incubated for 2 hrs by competitive fluorescence polarization binding assay
T2 sequence (P04150 whole entry): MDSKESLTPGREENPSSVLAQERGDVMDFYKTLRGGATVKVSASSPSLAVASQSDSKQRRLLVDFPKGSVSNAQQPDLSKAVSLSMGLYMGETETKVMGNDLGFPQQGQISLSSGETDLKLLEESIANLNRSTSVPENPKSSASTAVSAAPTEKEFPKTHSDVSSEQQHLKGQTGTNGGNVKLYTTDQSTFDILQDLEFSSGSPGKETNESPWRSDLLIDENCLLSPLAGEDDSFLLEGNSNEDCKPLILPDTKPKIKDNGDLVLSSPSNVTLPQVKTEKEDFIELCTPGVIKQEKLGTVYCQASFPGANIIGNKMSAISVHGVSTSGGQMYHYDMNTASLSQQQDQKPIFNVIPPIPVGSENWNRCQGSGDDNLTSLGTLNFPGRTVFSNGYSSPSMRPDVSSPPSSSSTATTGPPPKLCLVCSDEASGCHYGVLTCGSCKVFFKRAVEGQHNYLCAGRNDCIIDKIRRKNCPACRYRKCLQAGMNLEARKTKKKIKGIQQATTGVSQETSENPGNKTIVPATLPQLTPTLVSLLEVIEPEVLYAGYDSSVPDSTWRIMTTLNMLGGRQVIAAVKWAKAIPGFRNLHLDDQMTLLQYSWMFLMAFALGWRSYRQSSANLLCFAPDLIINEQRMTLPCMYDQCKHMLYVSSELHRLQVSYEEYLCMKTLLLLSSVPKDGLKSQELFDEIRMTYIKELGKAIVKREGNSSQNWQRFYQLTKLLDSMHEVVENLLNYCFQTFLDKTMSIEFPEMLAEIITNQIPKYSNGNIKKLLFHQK

[3] = target: T3, Glucocorticoid receptor (Homo sapiens) (UniProt P04150); test: Antagonist activity at human glucocorticoid receptor expressed in CHO-K1 cells harboring firefly luciferase gene assessed as inhibition of glucocorticoid receptor activity at 0.01 to 10000 nM after 20 hrs by One-Glo luciferase reporter gene assay relative to mifepristone; type: cell-based; design: scale not given: the % may be the effect or the level left; method in brief: as §1
T3 sequence (whole entry): T2 sequence (P04150 whole entry)

Androgen receptor [4] = target: T4, Androgen receptor (Homo sapiens, UniProt P10275); test: Antagonist activity at human androgen receptor in human LNCAP cells harboring firefly luciferase gene after 20 hrs by One-Glo luciferase reporter gene assay; type: cell-based; method in brief: as §1
T4 sequence (P10275 whole entry): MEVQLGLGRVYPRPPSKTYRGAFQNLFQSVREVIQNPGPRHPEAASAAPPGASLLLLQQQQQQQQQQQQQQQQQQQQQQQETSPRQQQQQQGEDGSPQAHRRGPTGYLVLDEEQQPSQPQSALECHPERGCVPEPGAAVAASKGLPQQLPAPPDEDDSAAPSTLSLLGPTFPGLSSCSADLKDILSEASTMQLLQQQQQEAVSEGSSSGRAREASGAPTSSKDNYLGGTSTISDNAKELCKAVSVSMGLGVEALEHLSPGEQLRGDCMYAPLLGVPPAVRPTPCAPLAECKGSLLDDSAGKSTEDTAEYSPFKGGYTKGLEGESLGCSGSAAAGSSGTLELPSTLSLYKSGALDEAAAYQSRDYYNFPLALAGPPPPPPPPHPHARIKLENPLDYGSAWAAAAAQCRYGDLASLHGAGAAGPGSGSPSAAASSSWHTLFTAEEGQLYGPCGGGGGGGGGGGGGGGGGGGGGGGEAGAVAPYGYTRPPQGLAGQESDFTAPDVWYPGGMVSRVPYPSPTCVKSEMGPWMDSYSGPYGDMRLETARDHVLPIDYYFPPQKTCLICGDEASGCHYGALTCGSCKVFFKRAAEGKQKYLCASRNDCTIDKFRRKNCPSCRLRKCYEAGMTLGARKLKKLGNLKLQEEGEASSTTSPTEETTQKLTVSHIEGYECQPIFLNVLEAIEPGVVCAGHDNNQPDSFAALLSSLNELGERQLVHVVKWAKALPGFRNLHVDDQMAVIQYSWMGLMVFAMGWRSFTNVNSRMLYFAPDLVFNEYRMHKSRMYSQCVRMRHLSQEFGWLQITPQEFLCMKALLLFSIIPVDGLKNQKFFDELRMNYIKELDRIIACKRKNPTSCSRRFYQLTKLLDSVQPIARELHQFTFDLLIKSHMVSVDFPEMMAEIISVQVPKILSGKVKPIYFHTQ

Glucocorticoid receptor [5] = target: T2, Glucocorticoid receptor; test: Antagonist activity at human glucocorticoid receptor expressed in CHO-K1 cells assessed as inhibition of glucocorticoid receptor-dexamethasone coactivator protein-protein interaction incubated for 24 hrs by bioluminescence assay; type: cell-based
Progesterone receptor = target: T5, Progesterone receptor (Homo sapiens, UniProt P06401); test: Antagonist activity at human progesterone receptor expressed in CHO-K1 cells harboring firefly luciferase gene after 20 hrs by One-Glo luciferase reporter gene assay; type: cell-based; method in brief: as §1
T5 sequence (P06401 whole entry): T1 sequence (whole entry)

Glucocorticoid receptor [6] = target: T2, Glucocorticoid receptor; test: Antagonist activity at human glucocorticoid receptor expressed in CHO-K1 cells harboring firefly luciferase gene after 20 hrs by One-Glo luciferase reporter gene assay; type: cell-based
Androgen receptor [7] = target: T4, Androgen receptor; test: Agonist activity at human androgen receptor in human LNCAP cells harboring firefly luciferase gene after 20 hrs by One-Glo luciferase reporter gene assay relative to mifepristone; type: cell-based; method in brief: as §1
CYP3A4 = CYP3A4 (Homo sapiens, UniProt P08684); test: Inhibition of CYP3A4 (unknown origin) at 10 uM using midazolam as substrate relative to control; type: ADME; conditions: probe midazolam
Androgen receptor [8] = target: T4, Androgen receptor; test: Agonist activity at human androgen receptor in human LNCAP cells harboring firefly luciferase gene after 20 hrs by One-Glo luciferase reporter gene assay; type: cell-based
CYP2C8 = target: T6, CYP2C8 (Homo sapiens, UniProt P10632); test: Inhibition of CYP2C8 (unknown origin) at 10 uM using paclitaxel as substrate relative to control; type: ADME; conditions: probe paclitaxel
T6 sequence (P10632 whole entry): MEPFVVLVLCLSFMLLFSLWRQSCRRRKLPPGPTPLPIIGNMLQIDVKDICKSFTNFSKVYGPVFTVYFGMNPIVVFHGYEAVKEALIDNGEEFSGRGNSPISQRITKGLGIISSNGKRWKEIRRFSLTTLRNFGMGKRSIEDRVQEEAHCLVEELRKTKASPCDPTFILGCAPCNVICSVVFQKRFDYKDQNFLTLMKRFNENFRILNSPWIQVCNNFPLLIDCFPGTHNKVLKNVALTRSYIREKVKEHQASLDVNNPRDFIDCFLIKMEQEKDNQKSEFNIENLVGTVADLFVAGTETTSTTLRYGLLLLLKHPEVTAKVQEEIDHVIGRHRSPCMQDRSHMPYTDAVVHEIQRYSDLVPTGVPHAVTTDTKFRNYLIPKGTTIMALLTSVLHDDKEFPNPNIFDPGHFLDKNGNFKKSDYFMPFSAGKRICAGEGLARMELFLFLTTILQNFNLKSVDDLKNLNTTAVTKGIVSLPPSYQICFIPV

[9] = Solubility of compound in fasted state simulated gastric fluid at pH 1.2; type: physicochemical
[10] = Solubility of compound in PBS at pH 7.4; type: physicochemical
[11] = Solubility of compound in fasted state simulated intestinal fluid at pH 6.5; type: physicochemical

Chain of CYP3A4 (P08684 whole entry): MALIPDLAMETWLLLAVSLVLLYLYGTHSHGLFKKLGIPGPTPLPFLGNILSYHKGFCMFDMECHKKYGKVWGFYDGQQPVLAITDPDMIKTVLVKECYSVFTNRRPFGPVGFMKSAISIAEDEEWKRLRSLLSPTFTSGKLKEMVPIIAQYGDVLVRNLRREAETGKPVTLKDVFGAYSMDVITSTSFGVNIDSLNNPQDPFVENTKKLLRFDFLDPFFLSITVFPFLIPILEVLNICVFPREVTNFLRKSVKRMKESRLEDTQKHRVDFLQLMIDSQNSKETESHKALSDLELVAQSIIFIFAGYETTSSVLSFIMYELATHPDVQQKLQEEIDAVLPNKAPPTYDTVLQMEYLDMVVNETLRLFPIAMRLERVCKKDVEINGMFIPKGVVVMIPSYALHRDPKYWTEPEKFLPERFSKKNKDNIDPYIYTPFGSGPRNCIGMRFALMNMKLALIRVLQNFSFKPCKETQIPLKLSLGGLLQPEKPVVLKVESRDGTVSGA

| IC50 (Glucocorticoid receptor [2]) [nM] | IC50 (Glucocorticoid receptor [5]) [nM] | solubility [9] [µM] | solubility [10] [µM] | solubility [11] [µM] | SMILES | agonist activity [1] | Ratio (Homo sapiens) | Activity [3] [%] | IC50 (Androgen receptor [4]) [nM] | IC50 (Progesterone receptor) [nM] | IC50 (Glucocorticoid receptor [6]) [nM] | Emax at 20 h (Androgen receptor [7]) [%] | inhibition at 10 µM (CYP3A4) [%] | EC50 (Androgen receptor [8]) [nM] | inhibition at 10 µM (CYP2C8) [%] |
| --- | --- | --- | --- | --- | --- | --- | --- | --- | --- | --- | --- | --- | --- | --- | --- |
| 8 | 7.5 | – | – | – | CN(C)c1ccc([C@H]2C[C@@]3(C)[C@@H](CC[C@@]3(O)C#CC(C)(C)C)[C@@H]3CCC4=CC(=O)CCC4=C32)cc1 | inactive | 10 to 30 | 100 | 129 | 14.4 | – | – | – | – | – |
| – | – | – | – | – | CN(C)c1ccc([C@H]2C[C@@]3(C)[C@@H](CC[C@@]3(O)C#CC3CC3)[C@@H]3CCC4=CC(=O)CC[C@]4(C)[C@H]32)cc1 | inactive | – | 100 | 1450 | 1490 | 28.5 | 5.4 | 53 | > 2500 | 70 |
| – | – | – | – | – | CC(C)(C)C#C[C@]1(O)CC[C@H]2[C@@H]3CCC4=CC(=O)CC[C@@H]4[C@H]3[C@@H](c3ccc(N4CCN(S(C)(=O)=O)CC4)cc3)C[C@@]21C | inactive | 10 to 30 | 100 | 359 | 4.6 | 12.2 | 18.1 | – | > 2500 | – |
| – | – | > 1160 | 3 (≈ 1.29 µg/mL) | 5.4 (≈ 2.32 µg/mL) | CC#C[C@]1(O)CC[C@H]2[C@@H]3CCC4=CC(=O)CCC4=C3[C@@H](c3ccc(N(C)C)cc3)C[C@@]21C [MIFEPRISTONE] | – | – | – | – | – | – | – | – | – | – |
| – | – | – | – | – | CN(C)c1ccc([C@H]2C[C@@]3(C)[C@@H](CC[C@@]3(O)C#CC(C)(C)C)[C@@H]3CCC4=CC(=O)CC[C@]4(C)[C@H]32)cc1 | inactive | 70 | 100 | > 5000 | 2490 | 33.6 | 7.4 | 71 | > 2500 | 84 |
